Screening data: PubChem, several laboratories
In the library only some 2.2% were active in any assay of this set; here they are far more common.
Mcl1 Noxa PPI: Mcl-1/Noxa interaction inhibition; Q07820; TR-FRET Mcl-1/Noxa peptide binding, 2 h; inhibition, % at 21.7 µM; 220,000 tested, 1.5% active;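 active means compounds that cut the protein-peptide binding signal by more than 50% relative to plate controls in a single-dose test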;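 further: His-tagged Mcl-1 with rhodamine Noxa BH3 peptide and terbium anti-His antibody; 0% = Mcl-1 plus Noxa peptide wells and 100% = peptide-only wells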
Mcl1 Bid PPI: disrupts binding of human Mcl-1 to Bid peptide; TR-FRET Mcl-1/Bid-Dy647 peptide binding, 1536-well; 220,000 tested, 0.97% active; AID 1021; inhibition, % at 21.7 µM;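 active means compounds that cut the binding signal by more than half at the single screening dose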;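 further: His-tagged Mcl-1 with europium anti-His antibody binding Bid BH3 peptide; 0% = Mcl-1 plus peptide wells and 100% = peptide-only wells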
MCL1-BIM inh: inhibitors of human MCL1 binding to BIM-BH3 peptide | GST-MCL1 / FITC-Bim-BH3 fluorescence polarization | inhibition, % at 10.9 µM | 320,000 tested, 0.68% active | AID 2057;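 active means inhibition above the mean inhibition of all tested compounds plus 3 SD, set per campaign, cut at about 40% in these data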;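 further: 0% = DMSO wells and 100% = unlabeled Bim-BH3 peptide control; higher means more loss of mP so more displacement of Bim peptide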
EBV gp42 inh: EBV gp42 inhibition; Q1HVG2; Fluorescence polarization binding assay, mP read-out; inhibition, % (tested at 21.74 µM); 220,000 tested, 0.42% active; in the data active means inhibition above about 50%
Target sequence (Q1HVG2 whole entry, looked up): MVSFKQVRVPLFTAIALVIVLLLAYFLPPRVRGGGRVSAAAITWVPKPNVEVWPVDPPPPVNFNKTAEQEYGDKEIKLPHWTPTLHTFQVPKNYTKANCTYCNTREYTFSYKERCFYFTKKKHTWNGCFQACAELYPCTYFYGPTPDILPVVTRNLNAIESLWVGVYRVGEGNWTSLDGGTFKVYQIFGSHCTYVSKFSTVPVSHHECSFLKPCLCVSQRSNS
RBBP9 inhibitor: blocks human serine hydrolase RBBP9. 220,000 tested, 0.2% active. AID 1515. inhibition, % at 7.94 µM. recombinant RBBP9, FP-Rh probe fluorescence polarization. O75884;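 active means inhibition above the campaign mean of all tested compounds plus 3 SD, cut at about 14% in these data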;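 further: plate controls were DMSO wells with RBBP9 for no effect and wells lacking RBBP9 protein for full effect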
Target sequence (O75884 whole entry, looked up): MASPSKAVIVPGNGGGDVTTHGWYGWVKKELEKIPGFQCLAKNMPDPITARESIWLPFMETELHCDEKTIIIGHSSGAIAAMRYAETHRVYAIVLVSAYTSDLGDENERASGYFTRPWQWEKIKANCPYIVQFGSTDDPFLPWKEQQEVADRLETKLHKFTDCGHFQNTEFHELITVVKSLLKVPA
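Assay system: recombinant human RBBP9; Reagent: Serine-hydrolase probe FP-Rh, 375 nM pre-mixing; Doses: 7.94 µM single dose, 0.794% DMSO; Incubation: 30 min then 45 min, 25 °C; Detection: fluorescence polarization (mP), excitation 525 nm, emission 598 nm; Evaluation: percent inhibition from mP, scaled between DMSO and no-protein wells.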
Mcl-1 Bim block: disrupts Bim peptide binding to human Mcl-1; inhibition, % at 10 µM; Bead-based flow cytometry, Bim peptide-Mcl-1 binding; Q07820; 190,000 tested, 0.1% active; in the data active means inhibition above about 40%;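 further: 0% = no compound tracer wells and 100% = peptide blocker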
An asterisk follows results filed as active.

CN(C)CCC(=O)c1cccc(Br)c1 was read as Mcl1 Noxa PPI -2, Mcl1 Bid PPI -21, MCL1-BIM inh 4, EBV gp42 inh 0, RBBP9 inhibitor -10 and Mcl-1 Bim block -4.
CC1(C)Cc2c(ccc3ccccc23)/C(=C/C(=O)N2CCCCC2)N1 was read as Mcl1 Noxa PPI 22, Mcl1 Bid PPI -43, MCL1-BIM inh 12, EBV gp42 inh 0, RBBP9 inhibitor -5 and Mcl-1 Bim block 42*.
For Cc1cccc(OCC(=O)Nc2ccccc2C(=O)N2CCOCC2)c1 the results were Mcl1 Noxa PPI 59*, Mcl1 Bid PPI -30, MCL1-BIM inh 4, EBV gp42 inh 8, RBBP9 inhibitor -9 and Mcl-1 Bim block -3.
Screening COc1cccc(-c2c[nH]c(=O)[nH]c2=O)c1 returned Mcl1 Noxa PPI 20, Mcl1 Bid PPI -17, MCL1-BIM inh 1, EBV gp42 inh -10, RBBP9 inhibitor -1 and Mcl-1 Bim block 0.
`COc1ccc(S(=O)(=O)NCC2CC3C=CC2C3)cc1OC` (configuration not stated) gave MCL1-BIM inh 2.
`Cc1cccc(C(=O)N[C@H](C(=O)OCc2cc(=O)n3c(n2)sc2ccccc23)C(C)C)c1` gave Mcl1 Noxa PPI 69*, Mcl1 Bid PPI -27, MCL1-BIM inh 14, EBV gp42 inh -1, RBBP9 inhibitor 1 and Mcl-1 Bim block 12.
`O=C(O)C1=C[C@H](C2CC2)C[C@H](OCCCCO)O1` gave Mcl1 Noxa PPI -21, Mcl1 Bid PPI -13, MCL1-BIM inh 7, EBV gp42 inh -7, RBBP9 inhibitor -1 and Mcl-1 Bim block 44*.
For Nc1ccc(NC(=O)c2ccccc2)c2c1C(=O)c1ccccc1C2=O the results were Mcl1 Noxa PPI 66*, Mcl1 Bid PPI 54*, MCL1-BIM inh 17, EBV gp42 inh -25, RBBP9 inhibitor -3 and Mcl-1 Bim block -1.
CCCCN1C(=O)C(O)(CC(=O)c2ccccn2)c2ccccc21 (configuration not stated) was read as Mcl1 Noxa PPI 20, Mcl1 Bid PPI -4, MCL1-BIM inh 7, EBV gp42 inh -11, RBBP9 inhibitor 13 and Mcl-1 Bim block 0.
Cc1nn(Cc2ccccc2)c(C)c1NC(=O)CSc1nc(C2CC2)nc2c1cnn2-c1ccccc1 was read as Mcl1 Noxa PPI 3, Mcl1 Bid PPI 63*, MCL1-BIM inh 3, EBV gp42 inh -32, RBBP9 inhibitor -4 and Mcl-1 Bim block 0.
For COC(=O)Cc1c(C)c2ccc(OCC(=O)N(C)C3CCS(=O)(=O)C3)cc2oc1=O (configuration not stated) the results were MCL1-BIM inh 1.
For C/C(=N/NC(=O)c1ccc(Cl)s1)c1ccc(NC(=O)COc2ccc(Cl)cc2)cc1 the results were Mcl1 Noxa PPI -69, Mcl1 Bid PPI 55*, MCL1-BIM inh 4, EBV gp42 inh 0, RBBP9 inhibitor 6 and Mcl-1 Bim block -4.
`CCN(CC)S(=O)(=O)c1cc([N+](=O)[O-])ccc1N=Nc1c(O)[nH]c2ccccc12` gave Mcl1 Noxa PPI 7, Mcl1 Bid PPI 51*, MCL1-BIM inh -5, EBV gp42 inh -36, RBBP9 inhibitor 4 and Mcl-1 Bim block -1.
For CCN(CC(=O)Nc1cccc(F)c1)CC(=O)Nc1ccccc1OC the results were MCL1-BIM inh -4.
`COc1ccc(-c2nsc(C(=O)N(c3ccc(F)cc3)C(C(=O)NC3CCCC3)c3ccc(OC)cc3)c2N)cc1` (configuration not stated) gave Mcl1 Noxa PPI -3, Mcl1 Bid PPI -8, MCL1-BIM inh 0, EBV gp42 inh -2, RBBP9 inhibitor -8 and Mcl-1 Bim block 0.
For O=C(O)CCC(CNS(=O)(=O)c1ccccc1)C(F)(F)F (configuration not stated) the results were Mcl1 Noxa PPI 70*, Mcl1 Bid PPI 0, MCL1-BIM inh 4, EBV gp42 inh 1, RBBP9 inhibitor -12 and Mcl-1 Bim block 2.
Screening Cn1c(=O)c2c(nc(NCc3ccco3)n2CC(O)COc2ccccc2)n(C)c1=O (configuration not stated) returned Mcl1 Noxa PPI 81*, Mcl1 Bid PPI -12, MCL1-BIM inh 7, EBV gp42 inh -24, RBBP9 inhibitor 4 and Mcl-1 Bim block -5.
CC(NS(=O)(=O)c1ccc(Br)s1)c1ccccc1 (configuration not stated) was read as MCL1-BIM inh 7.
For CCc1nc2ccc(C(=O)NCCCN3CCN(c4ccccc4F)CC3)cc2nc1CC the results were MCL1-BIM inh 2.
